One test has as its system MT4. As to the kind of experiment: Antiproliferative activity against human MT4 cells after 96 hrs by MTT assay. Format: functional, cell-based. Particulars: MT4, 96 h. In a few lines:
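Exponentially growing MT-4 cells (CD4+ human T-cells carrying integrated HTLV-1 genome), seeded at 1×10^5 cells/mL in RPMI-1640 with 10% FCS and antibiotics. Serial dilutions of compound (DMSO stock 100 mM, diluted in medium), 37 °C, 5% CO₂, 96 h. Viability read by MTT. 50% inhibition versus untreated controls by linear regression. Mean ± SD of three independent determinations.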
Background: Tetrazolium assays rely on reduction of a dye to a coloured formazan, in cell work by metabolically active cells.

Another test deals with CCRF-SB. In words: Cytotoxicity against human CCRF-SB cells after 96 hrs by MTT assay. Format: functional, cell-based. A digest of the protocol: (§1)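 ATCC cell lines, mycoplasma-free by Hoechst staining. Haematological lines in RPMI-1640, solid-tumour and normal fibroblast lines in their own media, all with 10% FCS and antibiotics, at 37 °C in 5% CO₂. Compounds added as serial dilutions from a 100 mM DMSO stock diluted in medium. Viability by MTT after 96 h at 37 °C. Mean ± SD of three independent determinations.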

A further test concerns CCRF-CEM. As to the kind of experiment: Cytotoxicity against human CCRF-CEM cells after 96 hrs by MTT assay. The test is classed as functional, cell-based. A digest of the protocol:
as §1

The nature of test [1]: Cytotoxicity against human SKMES1 cells after 96 hrs by MTT assay. The test is classed as functional, cell-based. The settings on record: SK-MES-1, 96 h. In a few lines: as §1
In another test the test system is HepG2. As to the kind of experiment: Cytotoxicity against human HepG2 cells after 96 hrs by MTT assay. Format: functional, cell-based. The settings on record: HepG2, 96 h. In a few lines: as §1
In a further test the test system is MCF7. As to the kind of experiment: Cytotoxicity against human MCF7 cells after 96 hrs by MTT assay. Format: functional, cell-based. Particulars: MCF7, 96 h. A digest of the protocol: as §1
The test system of the next test is DU-145. In words: Cytotoxicity against human DU145 cells after 96 hrs by MTT assay. Format: functional, cell-based. The settings on record: DU-145, 96 h. A digest of the protocol: as §1
The test system of a further test is SK-MEL-28. In words: Cytotoxicity against human SK-MEL-28 cells after 96 hrs by MTT assay. The test is classed as functional, cell-based. Particulars: SK-MEL-28, 96 h. A digest of the protocol:
as §1

The next test relates to MRC5. As to the kind of experiment: Cytotoxicity against human MRC5 cells after 96 hrs by MTT assay. The test is classed as cell-based. Particulars: MRC5, 96 h. A digest of the protocol: as §1
Test [2] is described as follows: Cytotoxicity against human CRL7065 cells after 96 hrs by MTT assay. The settings on record: CRL-7065, 96 h. Format: cell-based. A digest of the protocol: as §1
A further test deals with WIL2-NS. As to the kind of experiment: Cytotoxicity against human WIL2-NS cells after 96 hrs by MTT assay. Format: functional, cell-based. In a few lines: as §1

pEC50: −log10 of the molar value.

For the compound `N#C/C(=C\c1c(-c2ccccc2)[nH]c2ccccc12)C(=O)N1CCCCC1`, the pEC50 with MT4 was 5.02.
On the same count and under the same terms, the figure for `N#C/C(=C\c1c(-c2ccccc2)[nH]c2ccccc12)C(N)=O` is 5.22; for `Cn1cc(/C=C(\C#N)S(=O)(=O)c2ccccc2)c2ccccc21` it is below 4.00; for `CC(C)OP(=O)(OC(C)C)/C(C#N)=C/c1c(-c2ccccc2)[nH]c2ccccc12` it is 4.96.
On the same count and under the same terms, the figure for `Cc1[nH]c2ccccc2c1/C=C(\C#N)S(=O)(=O)c1ccccc1` is below 4.00.
As to `O=C(/C(=C\c1c(-c2ccccc2)[nH]c2ccccc12)C(=O)C(F)(F)F)c1ccco1`, the pEC50 is 5.74 with CCRF-SB; 5.72 in the test with CCRF-CEM; 4.57 in [1]; 4.80 in the test with HepG2; 5.00 in the test on MCF7; 5.04 with DU-145. Further, the pEC50 was 4.48 in the test with SK-MEL-28; 4.92 in the test with MRC5; 5.09 in test [2]; 5.64 with WIL2-NS; 6.10 in the test with MT4.
On to `CS(=O)(=O)/C(C#N)=C/c1c[nH]c2ccccc12`, for which, in the test on MT4, the pEC50 is below 4.00.
The same measure, in the same setting: the figure for `COC(=O)/C(=C\c1c(-c2ccccc2)[nH]c2ccccc12)S(=O)(=O)c1ccccc1` is 6.00; for `CCOP(=O)(OCC)/C(C#N)=C/c1c[nH]c2ccccc12` it is 4.10; for `CCOC(=O)/C(=C/c1c(-c2ccccc2)[nH]c2ccccc12)C(=O)c1ccc(Cl)cc1` it is 5.05.
On the same count and under the same terms, the figure for `Cc1[nH]c2ccccc2c1C=C(C#N)C#N` is 4.25.
Turning to `CC(=O)/C(=C/c1c(-c2ccccc2)[nH]c2ccccc12)C(=O)c1ccccc1`, the pEC50 with CCRF-SB was 4.96; with CCRF-CEM it was 5.09; in test [1], below 4.00; with HepG2, 4.10; in the test with MCF7, below 4.00; with DU-145, below 4.00. Further, the pEC50 in the test on SK-MEL-28 is below 4.00; in the test with MRC5 it was below 4.00; in test [2] it was below 4.00; with WIL2-NS, 4.92; with MT4, 5.70.
As to `COc1cccc2c1C(=O)c1c(O)c3c(c(O)c1C2=O)C[C@@](O)(C(=O)CO)C[C@@H]3O[C@H]1C[C@H](N)[C@H](O)[C@H](C)O1` [DOXORUBICIN], the pEC50 with CCRF-SB was 8.00; in the test on CCRF-CEM, 7.70; in test [1] it was 7.00; in the test on HepG2 it was 6.52; in the test on MCF7 it was 6.52; in the test on DU-145 it was 6.70. For the same compound, the pEC50 with SK-MEL-28 is 6.15; in the test with MRC5, 6.52; in test [2], 6.05; in the test with WIL2-NS it was 7.40; in the test with MT4, 7.52.
In turn, `Cc1[nH]c2ccccc2c1/C=C(\C#N)S(C)(=O)=O` gave a pEC50 in the test on MT4 below 4.00.
The same measure, in the same setting: then `CC(C)(C)C(=O)/C(C#N)=C/c1c(-c2ccccc2)[nH]c2ccccc12`, with 6.30; and `CCOC(=O)/C(=C/c1c[nH]c2ccccc12)C(=O)c1ccccc1`, with below 4.00; and `CCOC(=O)/C(C#N)=C/c1c(-c2ccccc2)[nH]c2ccccc12`, with 5.77.
`CCOC(=O)/C(=C\c1c(-c2ccccc2)[nH]c2ccccc12)C(C)=O`: the pEC50 is 5.80 with CCRF-SB; 5.85 in the test on CCRF-CEM; 4.64 in test [1]; 4.72 in the test on HepG2; 4.49 in the test on MCF7; 4.96 in the test on DU-145. Further, the pEC50 in the test with SK-MEL-28 is 4.52; with MRC5, 4.51; in test [2], 4.08; in the test on WIL2-NS it was 5.57; in the test with MT4, 6.22.
Consider `CC(=O)/C(=C\c1c(-c2ccccc2)[nH]c2ccccc12)S(=O)(=O)c1ccc(Cl)cc1`, for which the pEC50 with MT4 is below 4.00.
The compound `COC(=O)/C(=C\c1c[nH]c2ccccc12)S(=O)(=O)c1ccccc1` showed a pEC50 in the test with MT4 below 4.00.
On to `N#C/C(=C\c1c(-c2ccccc2)[nH]c2ccccc12)C(=O)c1ccc(Cl)cc1`, for which the pEC50 with CCRF-SB is 6.22; in the test on CCRF-CEM, 5.96; in [1], 4.72; with HepG2, 4.43; in the test with MCF7, 4.55; with DU-145 it was 4.96. Besides, the pEC50 in the test on SK-MEL-28 was 4.82; with MRC5 it was 4.85; in [2], 5.13; in the test on WIL2-NS it was 5.35; in the test on MT4 it was 6.40.
Consider `N#CC(C#N)=Cc1c[nH]c2ccccc12`, for which the pEC50 with MT4 is 4.44.
On the same count and under the same terms, the figure for `N#C/C(=C\c1c[nH]c2ccccc12)S(=O)(=O)c1ccccc1` is below 4.00.
Compound `CC(=O)C(=Cc1c(-c2ccccc2)[nH]c2ccccc12)C(C)=O` had a negative-log EC50 (pEC50) in the test on MT4 of 5.82.
In the case of `COCCOC(=O)/C(C#N)=C/c1c(-c2ccccc2)[nH]c2ccccc12`, the pEC50 with CCRF-SB was 5.66; in the test with CCRF-CEM, 5.80; in [1], 5.30; in the test on HepG2 it was 4.07; with MCF7, 4.92; in the test on DU-145, 5.38. Besides, the pEC50 is 5.03 in the test on SK-MEL-28; below 4.00 in the test on MRC5; 4.12 in test [2]; 5.66 in the test on WIL2-NS; 5.92 in the test with MT4.
For `O=C(C(=Cc1c(-c2ccccc2)[nH]c2ccccc12)C(=O)c1ccccc1)c1ccccc1`, the pEC50 was 4.92 with CCRF-SB; 4.92 with CCRF-CEM; below 4.00 in test [1]; below 4.00 with HepG2; below 4.00 in the test on MCF7; below 4.00 with DU-145. For the same compound, the pEC50 in the test with SK-MEL-28 is below 4.00; in the test with MRC5, below 4.00; in test [2], below 4.00; in the test on WIL2-NS it was 4.14; in the test on MT4 it was 5.05.
For `CCOC(=O)/C(=C/c1c(-c2ccccc2)[nH]c2ccccc12)C(=O)c1ccccc1`, the pEC50 is 5.02 in the test on CCRF-SB; 5.10 with CCRF-CEM; below 4.00 in test [1]; 4.51 with HepG2; 4.37 in the test with MCF7; 4.17 in the test with DU-145. For the same compound, the pEC50 in the test on SK-MEL-28 was below 4.00; in the test on MRC5, below 4.00; in test [2], below 4.00; with WIL2-NS, 4.92; in the test on MT4, 5.15.
As for `CCOC(=O)/C(=C/c1c(-c2ccccc2)[nH]c2ccccc12)C(=O)c1ccc([N+](=O)[O-])cc1`, the pEC50 with CCRF-SB is 5.66; with CCRF-CEM it was 5.74; in test [1], 4.72; in the test on HepG2 it was 4.55; with MCF7, 4.40; in the test on DU-145, 4.96. For the same compound, the pEC50 in the test on SK-MEL-28 is below 4.00; in the test on MRC5 it was below 4.00; in test [2], below 4.00; in the test with WIL2-NS, 5.62; with MT4 it was 5.82.
In the test on MT4, `Cn1cc(/C=C(\C#N)S(C)(=O)=O)c2ccccc21` had a pEC50 below 4.00.
The same measure, in the same setting: the figure for `CCOC(=O)/C(=C/c1c[nH]c2ccccc12)C(=O)c1ccc([N+](=O)[O-])cc1` is 4.00.
The same measure, in the same setting: the figure for `N#C/C(=C\c1c(-c2ccccc2)[nH]c2ccccc12)C(=O)Nc1ccc(Cl)cc1` is 5.77.
On the same count and under the same terms, the figure for `Cc1ccc(S(=O)(=O)/C(C#N)=C/c2c(-c3ccccc3)[nH]c3ccccc23)cc1` is 6.40.

The pEC50 is the negative decadic logarithm of the EC50, by convention in mol/L. A high value points to a low EC50.

These data come from ChEMBL document CHEMBL3616442, “Unconventional Knoevenagel-type indoles: Synthesis and cell-based studies for the identification of pro-apoptotic agents” (Eur J Med Chem, 2015).
